These results are taken from ChEMBL document CHEMBL3046889, “Structure-activity relationships of phenylcyclohexene and biphenyl antitubulin compounds against plant and mammalian cells” (Bioorg Med Chem Lett, 2001).

The structures appear in SMILES notation. Calls of active or inactive are those of the source. The calls are words filed in the database; no cut-off is given here. Bounds are passed on as bounds.

Assay [1] concerns HCT-116. The experiment in a line: Antitumor activity against Homo sapiens (human) HCT116 cells. The format is functional, cell-based. A digest of the protocol:
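Cytotoxicity toward human HCT116 colon cancer cells measured by sulforhodamine B assay in 96-well format.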

In assay [2] the test system is Nicotiana tabacum. The experiment in a line: Inhibition of Nicotiana tabacum (tobacco) root growth assessed as inhibition of root elongation. The format is functional, organism-based. In outline: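 In vitro tobacco root growth assay on germinating seeds; root elongation scored, EC50 derived.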
In assay [3] the test system is Tubulin (Bos taurus). The experiment in a line: Inhibition of Bos taurus (bovine) brain tubulin polymerization at 200 uM.
The test system of assay [4] is Nicotiana tabacum. The experiment in a line: Mitotic arrest in Nicotiana tabacum (tobacco) root suspension-cultured cells assessed as accumulation of cells in metaphase by cytological staining assay. The format is functional. In outline:
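Suspension-cultured tobacco cells were treated with the compound, and their chromosomes were cytologically stained. The read-out was mitotic index, meaning the fraction of cells in mitosis, with arrest scored as cells accumulating in metaphase.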

Assay [5] deals with Tubulin (Bos taurus). Description: Displacement of [3H]colchicine from Bos taurus (bovine) brain tubulin by competition assay. A general note: In a radioligand displacement assay an active substance lowers the binding of a labelled ligand.

For orientation: EC50 means the concentration at which the effect is half-maximal. With `COc1ccc(-c2ccc(OC)c(OC)c2OC)c(C#N)c1`, the EC50 in assay [1] (Homo sapiens, HCT-116) was 0.58 µM; in assay [2] (Nicotiana tabacum), more than 100 µM.

As to `COc1ccc(-c2ccc(OC)c(OC)c2OC)c([N+](=O)[O-])c1`, the EC50 in assay [1] (Homo sapiens, HCT-116) was 2.65 µM; in assay [2] (Nicotiana tabacum), more than 100 µM.

Turning to `COc1ccc(-c2ccccc2[N+](=O)[O-])c(OC)c1OC`, the EC50 in assay [1] (Homo sapiens, HCT-116) stood at 19.6 µM; in assay [2] (Nicotiana tabacum), 52 µM.

For the compound `COc1ccc(-c2ccccc2C#N)c(OC)c1OC`, the EC50 in assay [1] (Homo sapiens, HCT-116) is 13.8 µM; in assay [2] (Nicotiana tabacum), more than 100 µM.

Consider `COc1ccc(-c2ccc(OC)c(OC)c2OC)c(C)c1`, for which the EC50 was 0.78 µM in assay [1] (Homo sapiens, HCT-116) and more than 100 µM in assay [2] (Nicotiana tabacum).

With `O=[N+]([O-])[C@@H]1CC=CC[C@H]1c1ccccc1` (mixture of isomers), the EC50 is 174 µM in assay [1] (Homo sapiens, HCT-116) and more than 100 µM in assay [2] (Nicotiana tabacum).

Regarding `COc1ccc(C2CC=CCC2C#N)c(OC)c1OC` (mixture of isomers), the inhibition result in assay [3] was “Active”. Also, the EC50 was found to be 113 µM in assay [1] (Homo sapiens, HCT-116) and 2.29 µM in assay [2] (Nicotiana tabacum).

As for `COc1ccc([C@@H]2CC=CC[C@H]2[N+](=O)[O-])c(OC)c1OC` (racemic) [listing 1 of 2 here], the EC50 in assay [1] (hct-116) is 85 µM; in assay [2] it was 0.27 µM.

For the compound `COc1cccc([C@@H]2CC=CC[C@H]2[N+](=O)[O-])c1` (racemic), the EC50 in assay [1] (Homo sapiens, HCT-116) was 143 µM; in assay [2] (Nicotiana tabacum), 3.78 µM.

For the compound `COc1ccc([C@@H]2CC=CC[C@H]2[N+](=O)[O-])c(OC)c1OC` (racemic) [listing 2 of 2 here], in assay [4], the result was Active. In addition, the inhibition entry in assay [3] and in assay [5] was “Active” throughout.

On to `COc1ccc([C@H]2CC=CC[C@H]2C#N)c(OC)c1OC` (single isomer, unassigned), for which, in assay [1] (hct-116), the EC50 amounted to 142 µM.

As for `COc1ccc([C@@H]2CC=CC[C@H]2[N+](=O)[O-])c(OC)c1OC` (single isomer, unassigned), the EC50 in assay [1] (Homo sapiens, HCT-116) stood at 71 µM; in assay [2], 1.96 µM.

`COc1ccc([C@H]2CC=CC[C@@H]2C#N)c(OC)c1OC` (single isomer, unassigned; enantiomer I): the EC50 in assay [1] (hct-116) was 136 µM; in assay [2] it was 0.667 µM.

Regarding `COc1ccc([C@@H]2CC=CC[C@H]2[N+](=O)[O-])c(OC)c1OC` (single isomer, unassigned; enantiomer I), the EC50 stood at 79 µM in assay [1] (hct-116) and 0.1 µM in assay [2].

`COc1ccc([C@H]2CC=CC[C@@H]2C#N)c(OC)c1OC` (single isomer, unassigned; enantiomer II): the EC50 in assay [1] (hct-116) stood at 47 µM; in assay [2] it was 7.17 µM.

Regarding `COc1ccc([C@H]2CC=CC[C@H]2C#N)c(OC)c1OC` (single isomer, unassigned; enantiomer II), the EC50 is 45 µM in assay [1] (hct-116) and more than 25 µM in assay [2] (Nicotiana tabacum).

As for `COc1ccc(-c2ccc(OC)c(OC)c2OC)cc1` [2,3,4,4'-TETRAMETHOXYBIPHENYL], the EC50 in assay [1] (Homo sapiens, HCT-116) is 1.52 µM; in assay [2] (Nicotiana tabacum), more than 100 µM.

On to `COc1cc2c(c(OC)c1OC)-c1ccc(OC)c(=O)cc1[C@@H](NC(C)=O)CC2` [COLCHICINE], for which the outcome in assay [4] was Active. Also, the EC50 was found to be 0.02 µM in assay [1] (Homo sapiens, HCT-116) and 356 µM in assay [2] (Nicotiana tabacum).
